In ChEMBL document CHEMBL4387777, “Bis(benzoyl) phosphate inactivators of beta-lactamase C from Mtb” (Bioorg Med Chem Lett, 2019):

Columns and labels:
[1] = Stability of the compound in pH 7.4 PIPES buffer assessed as compound hydrolysis at 5 to 10 mg by 31p-NMR analysis; type: physicochemical
[2] = system: Mycobacterium tuberculosis; assay: Inhibition of Mycobacterium tuberculosis BlaC expressed in Escherichia coli at 100 uM using nitrocefin as substrate measured at 2 mins interval for 10 mins relative to control
Method in brief: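 Purified BlaC was screened against each compound at a single concentration of 100 µM, and percent inhibition was read. Each % inhibition value comes from n ≥ 4 determinations and is reported with its standard deviation.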

[3] = system: Mycobacterium tuberculosis; assay: Time-dependent inhibition of Mycobacterium tuberculosis BlaC expressed in Escherichia coli assessed as inactivation rate constant using nitrocefin as substrate

SMILES | Stability [1] | inhibition [2] | K [3]
O=C(OP(=O)(O)OC(=O)c1ccc([N+](=O)[O-])cc1)c1ccc([N+](=O)[O-])cc1 | Unstable |  | 
O=C(OP(=O)(O)OC(=O)c1ccc(C(F)(F)F)cc1)c1ccc(C(F)(F)F)cc1 | Stable | 42.5% | 
O=C(OP(=O)(O)OC(=O)c1ccc(-c2ccccc2)cc1)c1ccc(-c2ccccc2)cc1 | Stable | 0% | 
O=C(OP(=O)(O)OC(=O)c1ccc(Cl)c(Cl)c1)c1ccc(Cl)c(Cl)c1 | Stable | 20.2% | 
N#Cc1ccc(C(=O)OP(=O)(O)OC(=O)c2ccc(C#N)cc2)cc1 | Unstable |  | 
Cc1ccc(C(=O)OP(=O)(O)OC(=O)c2ccc(C)cc2)cc1 | Stable | 41.2% | 
O=C(OP(=O)(O)OC(=O)c1ccc(F)cc1)c1ccc(F)cc1 | Stable | 84.3% | 0.45 min⁻¹
O=C(OP(=O)(O)OC(=O)c1ccc(Cl)cc1)c1ccc(Cl)cc1 | Stable | 24.8% | 
O=C(OP(=O)(O)OC(=O)c1ccccc1)c1ccccc1 | Stable | 52.3% | 0.324 min⁻¹
COc1ccc(C(=O)OP(=O)(O)OC(=O)c2ccc(OC)cc2)cc1 | Stable | 65.5% | 0.212 min⁻¹
